Assay outcomes deposited in PubChem BioAssay by several laboratories.
A selection: hits, their analogues and other compounds. The true share with any hit is near 1.3%.
MEX-5 binding = MEX-5 zinc finger RNA-binding disruptors – biochemical, C. elegans, fluorescence polarization, MLPCN library, primary screen; activity score (negative = inhibition of binding), % at 10 µM; AID 1832, 2009; hit rate 0.38% among 300,000; MEX-5/FITC-TCR2 RNA binding; active compounds read low;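 active means inhibition past about -25% in most replicates, and total fluorescence under double the plate's negative control median, limit read from the data; inconclusive means replicates evenly split on the limit, or fluorescence at least double controls; inactive means too little inhibition in most replicates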
Target sequence (Q9XUB2 whole entry, looked up): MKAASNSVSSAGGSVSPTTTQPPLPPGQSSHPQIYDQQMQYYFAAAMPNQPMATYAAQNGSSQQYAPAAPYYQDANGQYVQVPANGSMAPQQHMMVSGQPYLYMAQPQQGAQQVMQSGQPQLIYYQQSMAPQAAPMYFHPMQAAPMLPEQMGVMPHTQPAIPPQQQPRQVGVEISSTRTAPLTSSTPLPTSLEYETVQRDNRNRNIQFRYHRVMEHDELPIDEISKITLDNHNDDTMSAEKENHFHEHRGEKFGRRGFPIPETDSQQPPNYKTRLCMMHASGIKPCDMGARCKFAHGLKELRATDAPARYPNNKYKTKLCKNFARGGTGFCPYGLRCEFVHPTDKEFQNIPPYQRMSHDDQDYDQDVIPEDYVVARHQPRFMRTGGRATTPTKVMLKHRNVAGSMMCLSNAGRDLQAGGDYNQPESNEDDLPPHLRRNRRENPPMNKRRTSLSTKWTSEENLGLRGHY
EBV gp42 block = Epstein-Barr virus gp42 inhibitors, primary screen, biochemical, uHTS, fluorescence polarization; Fluorescence polarization binding assay, mP read-out; inhibition, % (tested at 21.74 µM); hit rate 0.42% among 220,000; AID 1085, 2008; in the data active means inhibition above about 50%
Target sequence (Q1HVG2 whole entry, looked up): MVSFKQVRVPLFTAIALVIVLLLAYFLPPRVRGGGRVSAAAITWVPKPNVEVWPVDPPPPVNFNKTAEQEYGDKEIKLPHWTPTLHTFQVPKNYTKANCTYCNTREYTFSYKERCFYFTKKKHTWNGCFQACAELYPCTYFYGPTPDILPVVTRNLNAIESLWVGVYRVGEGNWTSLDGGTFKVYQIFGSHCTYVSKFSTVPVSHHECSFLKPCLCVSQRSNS
C-LANA FP = inhibitors of KSHV C-LANA binding to DNA, primary screen, biochemical, fluorescence polarization, FAM-LBS DNA, MBP-C-LANA, single point; hit rate 0.078% among 340,000; inhibition, % at 9 µM; Kaposi's sarcoma herpesvirus LANA C-terminal domain (residues 932-1162) DNA binding;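 active means highest replicate inhibition at or above 60% at 9 µM, even if other replicates fall short; inactive means all replicates below 60% inhibition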
T cell modulator = modulators of CD8 T cell-vesicle binding, primary screen, mouse 2C CD8+ T cells, flow cytometry. response (vesicle binding), % at 7 µM. AID 2052, 2009. hit rate 0.068% among 330,000. 2C CD8+ T cell-vesicle binding; active compounds read low;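 active means response, share of CD8 T cells binding vesicles, and their 90th percentile fluorescence all below set limits, cut at about 80% in these data, passing the limit was not always enough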;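 further: values below 100% mean blocked vesicle binding to the CD8+ T cells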
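Also added: QL9-peptide-loaded Drosophila micro-vesicles bearing Ld, ICAM-1 and B7-1; Test system: purified 2C TCR transgenic mouse naive CD8+ T cells; Measured by: cytometric PE anti-B7-1 and Alexa647 anti-CD8 signals after 1% paraformaldehyde fixation; Timing: binding step 1.5 h, 37 °C, antibody labelling 20 min, ice.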
GRK2 inh = compounds blocking aptamer binding on GRK2 – biochemical, human GRK2, bead flow cytometry, HTS, primary screen. inhibition of aptamer binding, % at 10 µM. hit rate 0.59% among 330,000. FAM-aptamer displacement from GRK2. Beta-adrenergic receptor kinase 1 (Homo sapiens), P25098;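 active means inhibition of aptamer binding above 40%, roughly 3 SD of noise, on plates passing a quality check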;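 further: median bead fluorescence of bound FAM aptamer so fluorescent compounds give negative values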
Keap1 Nrf2 FP = Keap1-Nrf2 protein-protein interaction inhibitors, primary screen, biochemical, fluorescence polarization, single point | Kelch-like ECH-associated protein 1 (Homo sapiens), Q14145 | Keap1 Kelch-Nrf2 peptide fluorescence polarization, 1536-well | inhibition, % at 9.4 µM | hit rate 0.15% among 340,000 | AID 504523, 2011; in the data active means inhibition above about 12%; inconclusive means no clear call, values can overlap the other calls; inactive means below about 7.3%;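 further: human Keap1 Kelch domain with fluorescein labeled Nrf2 9mer peptide probe; higher means more block of Keap1 binding to Nrf2 peptide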
Large screens that a line does not name were inactive.

Cc1cccc(N2C(=O)c3cccc4cccc(c34)C2=O)c1	none (no result: EBV gp42 block)
CCCCn1c(SCC(=O)c2ccc(O)c(O)c2)nc2ccsc2c1=O	none
Nc1nnc2c(n1)CCCC2	MEX-5 binding -32.5
CC(C(=O)Nc1ccc(C(=O)O)c(O)c1)N1C(=O)/C(=C\c2ccco2)SC1=S (stereo unspecified)	MEX-5 binding -26, C-LANA FP 101 (no result: EBV gp42 block)
N#C/C(=C\N1CCN(Cc2ccc3c(c2)OCO3)CC1)c1nc2ccccc2s1	MEX-5 binding inconclusive
CC(=O)c1cccc(OCC(=O)N(C)CC(=O)NCc2ccco2)c1	GRK2 inh 86 (no result: MEX-5 binding, EBV gp42 block)
O=C(O)c1ccccc1NS(=O)(=O)c1cccc(-n2sc3ccccc3c2=O)c1	MEX-5 binding -50 (no result: EBV gp42 block)
COc1ccc(OC)c2cc3ccccc3cc12	Keap1 Nrf2 FP 25 (no result: MEX-5 binding, EBV gp42 block, T cell modulator, GRK2 inh)
COc1ccc2cc3c(N)nn(C(=O)c4ccc(Cl)c([N+](=O)[O-])c4)c3nc2c1	GRK2 inh 57
CCN1CCCC1CNCc1ccc(Cl)cc1Cl (stereo unspecified)	none (no result: T cell modulator)
CC(C)[C@H](N)c1cn([C@@H](CO)C(=O)N2CCNCC2)nn1	none (no result: MEX-5 binding, EBV gp42 block)
COC(=O)c1c(NC(=O)CSc2ncnc3c2cnn3-c2ccccc2Cl)sc2c1CCCC2	none
COc1ccc(O)c(C(=O)c2cnc3c(c2)c(C)nn3CCO)c1	none (no result: EBV gp42 block)
CCN1/C(=C/c2ccc3cc(C)ccc3[n+]2C)Sc2ccc3sccc3c21	EBV gp42 block active (no result: MEX-5 binding, T cell modulator, GRK2 inh)
Cc1ccc(S(=O)(=O)N(C)C)cc1NC(=O)COC(=O)CCNS(=O)(=O)c1ccccc1	none (no result: MEX-5 binding, EBV gp42 block, T cell modulator, GRK2 inh)
Cc1ccc2sc(NNC(=O)c3cc(=O)c4ccccc4o3)nc2c1C	MEX-5 binding -64.0
Cc1ccc(Cl)c2c(N=Nc3ccccc3)c(O)[nH]c12	MEX-5 binding -43, Keap1 Nrf2 FP inconclusive (no result: EBV gp42 block)
COC(=O)C1=C(C)N=C2SC(C#N)=C(N)N2C1c1ccc(OC)cc1 (stereo unspecified)	none
C/C(=N\NS(=O)(=O)c1ccccc1)c1cccc(NC(=O)c2cccc(Cl)c2)c1	GRK2 inh 60
CC(C)CN(C(=O)C1CCCC1)C1CCS(=O)(=O)C1 (stereo unspecified)	none (no result: EBV gp42 block, T cell modulator, GRK2 inh)
Cc1nc(S/C(=C/c2ccc(-c3ccc(C(=O)O)cc3)o2)C(=O)O)n[nH]1	MEX-5 binding -80.5
CC1CC(C)(C)NC(=S)N1CC(=O)NCc1ccc(Cl)cc1 (stereo unspecified)	none
COc1cc(-c2ccc(Nc3ccccc3C(=O)O)c(OC)c2)ccc1Nc1ccccc1C(=O)O	EBV gp42 block 69 (no result: MEX-5 binding, T cell modulator, GRK2 inh)
c1ccc(CNc2c3ccccc3nc3ccccc23)cc1	none (no result: EBV gp42 block)
O=[N+]([O-])c1cc(CN2CCOCC2)c2cccnc2c1O	EBV gp42 block 87.3 (no result: MEX-5 binding, C-LANA FP, T cell modulator, GRK2 inh, Keap1 Nrf2 FP)
Cc1cccc(S(=O)(=O)C(C#N)c2nc3ccccc3nc2N2CCCC2)c1 (stereo unspecified)	EBV gp42 block 92
Oc1ccc(CCNc2c3ccccc3nc3ccccc23)cc1O	MEX-5 binding -39.3 (no result: EBV gp42 block)
Nn1c(-c2ccc(F)cc2)nc2ccccc2c1=O	none (no result: EBV gp42 block)
O=[N+]([O-])c1c(NCCCO)cc(Sc2ccc(Cl)cc2)c2nonc12	none
CCCCc1ccc(/C=C2\C(=O)ON=C2c2ccccc2)s1	MEX-5 binding -33
Cc1onc(-c2ccccc2)c1C(=O)N1CCN(C)CC1	none
O=C(NCCOc1ccccc1)C1Nc2ccc(OC(F)(F)F)cc2C2C=CCC12 (stereo unspecified)	none (no result: EBV gp42 block)
O=C1CC(c2ccc(O)c(O)c2)Oc2c1ccc(O)c2O (stereo unspecified)	C-LANA FP 97 (no result: MEX-5 binding)
COC(=O)NNC(=O)c1ccc(C)c(Br)c1	GRK2 inh 80
Cc1cccc(-n2ncc3c(N4CCCC4)ncnc32)c1	T cell modulator 0.0
CC(=NO)C1CCC2C3CCC4=CC(=NO)CCC4(C)C3C(O)CC12C (stereo unspecified)	none (no result: MEX-5 binding, EBV gp42 block, T cell modulator, GRK2 inh)
CCCCN(C(=O)c1cccc(N2C(=O)c3ccccc3C2=O)c1)c1c(N)n(CC(C)C)c(=O)[nH]c1=O	none (no result: MEX-5 binding, EBV gp42 block)
NC(=O)C1CCN(c2nc(-c3cc4ccccc4o3)cs2)CC1	T cell modulator 78 (no result: MEX-5 binding, EBV gp42 block)
CC(=O)Nc1ccc2c3c(cccc13)C(=O)N(c1ccccc1)C2=O	none
Cc1ccc(NC2=Nc3ccccc3N3C2=Nc2c(c(C)nn2-c2ccccc2)C3c2ccc(O)c(O)c2)cc1 (stereo unspecified)	EBV gp42 block 77.9 (no result: MEX-5 binding, T cell modulator, GRK2 inh)
CCc1ccc(-c2nc(CS(=O)CC(=O)NCc3cccnc3)c(C)o2)cc1 (stereo unspecified)	none
Cc1ccc(OCC(=O)N(C)CC(=O)NCc2ccco2)c(Br)c1	none (no result: MEX-5 binding, EBV gp42 block, T cell modulator, GRK2 inh)
O=C1CSC(=S)N1	none (no result: EBV gp42 block)
CCN(CC)S(=O)(=O)c1ccc(C(=O)N2CCN(CCN3C(=O)c4cccc5cccc(c45)C3=O)CC2)cc1	none (no result: C-LANA FP, Keap1 Nrf2 FP)
NC(=S)n1[nH]c(-c2ccc([N+](=O)[O-])cc2)c(N=Nc2cccc(Cl)c2)c1=O	EBV gp42 block 100.2 (no result: T cell modulator, GRK2 inh)
COc1ccc(C2C=C(c3ccccc3)Nc3nc(NC(C)=O)nn32)cc1 (stereo unspecified)	EBV gp42 block 58 (no result: C-LANA FP, Keap1 Nrf2 FP)
CCc1nn2c(=O)cc(COc3ccc(/C=C4\C(=N)N5N=C(C)SC5=NC4=O)cc3)nc2s1	EBV gp42 block 73.0
O=c1oc2ccccc2c2oc3cc(O)c(O)cc3c12	none
Cc1ccccc1Nc1nc(N)nc(COC(=O)c2ccc([N+](=O)[O-])o2)n1	none (no result: MEX-5 binding, EBV gp42 block)
CC1CC(=O)c2c(cc3c(-c4c(O)cc(O)c5c(O)c6c(cc45)OC(C)CC6=O)c(O)cc(O)c3c2O)O1 (stereo unspecified)	MEX-5 binding -34.8
O=C1c2ccccc2C(=O)c2c1cccc2N1CCCC1	none
Cn1cc(/C=C2\SC(=S)N(NC(=O)c3ccccc3)C2=O)c2ccccc21	EBV gp42 block 89
CCOc1cc(C=C2C(=O)c3ccccc3C2=O)ccc1OCC(=O)Nc1ccc(C)cc1	MEX-5 binding -36, EBV gp42 block 88
COc1ccc(C2(CNC(=O)/C=C\c3ccco3)CCCC2)cc1OC	GRK2 inh 48
NNC(=O)c1cc(O)c(O)c(O)c1	C-LANA FP 81
CCC(=O)N1CCN(c2ccc(Cl)cc2NC(=O)c2ccc(N3CCCC3)c([N+](=O)[O-])c2)CC1	none
CN1CCN(C(=O)CN2C(=O)NC(C)(c3ccc4ccccc4c3)C2=O)CC1 (stereo unspecified)	none (no result: MEX-5 binding, EBV gp42 block)
